The values that follow come from ChEMBL document CHEMBL1799971, “Bivalent dopamine D2 receptor ligands: synthesis and binding properties” (J Med Chem, 2011).

The structures appear in SMILES notation. Calls of active or inactive are those of the source. The calls are words filed in the database; no cut-off is given here.

Test [1] concerns the target T1, D(2) dopamine receptor (Homo sapiens, UniProt P14416). Briefly: Displacement of [3H]spiperone from human D2 receptor expressed in CHO cells assessed as dissociation half life. In kind it is cell-based.
The next test addresses D(1A) dopamine receptor (Sus scrofa, UniProt P50130). Briefly: Displacement of [3H]SCH23390 from D1 receptor from porcine cerebral cortex homogenates. Format: tissue-based. The essentials:
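Porcine cerebral cortex homogenate membranes at 40–60 μg/mL protein (Lowry, BSA standard). Competition curves were fitted to a sigmoid by nonlinear regression, with log EC50 and Hill coefficient as free parameters.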

Test [2] has as its target T1, D(2) dopamine receptor. Briefly: Antagonist activity at human D2long receptor expressed in CHO10001 cells assessed as inhibition of agonist-stimulated [3H]thymidine incorporation into cells by mitogenesis assay. Format: functional, cell-based.
Test [3] deals with T1, D(2) dopamine receptor. Briefly: Displacement of [3H]spiperone from human D2short receptor expressed in CHO cells in presence of 100 mM sodium chloride. In kind it is cell-based. The essentials: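 Buffer was 50 mM Tris, 1.0 mM EDTA, 5.0 mM MgCl2, 100 μg/mL bacitracin and 5 μg/mL soybean trypsin inhibitor, pH 7.4, plus NaCl at a final 100 mM. Curves were fitted by sigmoidal nonlinear regression with a free Hill coefficient.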

A further test deals with T2, D(4) dopamine receptor (Homo sapiens, UniProt P21917).
T2 sequence (P21917 whole entry): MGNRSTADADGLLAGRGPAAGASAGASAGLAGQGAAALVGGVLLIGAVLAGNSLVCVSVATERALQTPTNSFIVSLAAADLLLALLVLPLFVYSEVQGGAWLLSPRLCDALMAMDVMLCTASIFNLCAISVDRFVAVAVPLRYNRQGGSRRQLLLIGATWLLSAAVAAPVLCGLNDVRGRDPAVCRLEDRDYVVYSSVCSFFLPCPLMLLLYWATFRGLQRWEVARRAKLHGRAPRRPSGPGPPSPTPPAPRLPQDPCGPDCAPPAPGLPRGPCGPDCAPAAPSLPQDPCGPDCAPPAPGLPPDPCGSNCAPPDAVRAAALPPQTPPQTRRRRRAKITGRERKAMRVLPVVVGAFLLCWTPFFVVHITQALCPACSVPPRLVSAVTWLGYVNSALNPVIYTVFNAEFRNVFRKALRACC
Briefly: Displacement of [3H]spiperone from human D4.4 receptor expressed in CHO cells. Format: cell-based.

The next test is filed under the species Homo sapiens. Kind of test: Selectivity ratio of Ki for human D4.4 receptor to Ki for human D3 receptor.
Test [4] concerns the target T1, D(2) dopamine receptor. Kind of test: Displacement of [3H]spiperone from human D2short receptor expressed in CHO cells. Format: cell-based.
The target of test [5] is T1, D(2) dopamine receptor. Kind of test: Displacement of [3H]spiperone from human D2long receptor expressed in CHO cells.
Another test concerns the target D(3) dopamine receptor (Homo sapiens, UniProt P35462). Briefly: Displacement of [3H]spiperone from human D3 receptor expressed in CHO cells. In kind it is cell-based.

T1 sequence (P14416 whole entry): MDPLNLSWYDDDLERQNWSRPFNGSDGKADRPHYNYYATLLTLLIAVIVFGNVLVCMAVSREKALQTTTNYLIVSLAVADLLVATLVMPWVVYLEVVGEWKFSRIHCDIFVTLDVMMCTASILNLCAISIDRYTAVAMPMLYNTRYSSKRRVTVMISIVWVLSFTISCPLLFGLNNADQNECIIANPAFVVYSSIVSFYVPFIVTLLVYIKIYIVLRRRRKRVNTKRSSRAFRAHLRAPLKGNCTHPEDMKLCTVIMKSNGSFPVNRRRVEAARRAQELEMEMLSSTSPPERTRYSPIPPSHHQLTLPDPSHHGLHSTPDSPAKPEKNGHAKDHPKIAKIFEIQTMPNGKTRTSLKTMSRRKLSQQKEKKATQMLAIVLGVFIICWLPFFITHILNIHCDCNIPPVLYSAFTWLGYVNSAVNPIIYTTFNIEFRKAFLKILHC
D(1A) dopamine receptor, sequence (P50130 whole entry): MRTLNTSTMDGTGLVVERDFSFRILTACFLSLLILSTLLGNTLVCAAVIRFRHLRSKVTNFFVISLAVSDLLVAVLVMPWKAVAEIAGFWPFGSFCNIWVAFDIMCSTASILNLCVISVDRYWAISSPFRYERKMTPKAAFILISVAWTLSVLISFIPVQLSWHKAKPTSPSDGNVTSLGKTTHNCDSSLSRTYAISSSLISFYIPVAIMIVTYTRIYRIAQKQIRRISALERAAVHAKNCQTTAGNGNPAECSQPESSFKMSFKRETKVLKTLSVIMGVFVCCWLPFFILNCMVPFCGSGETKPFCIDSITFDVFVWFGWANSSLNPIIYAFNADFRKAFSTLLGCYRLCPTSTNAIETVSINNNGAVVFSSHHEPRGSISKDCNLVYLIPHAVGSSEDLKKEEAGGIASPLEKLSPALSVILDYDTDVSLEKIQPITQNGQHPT
D(3) dopamine receptor, sequence (P35462 whole entry): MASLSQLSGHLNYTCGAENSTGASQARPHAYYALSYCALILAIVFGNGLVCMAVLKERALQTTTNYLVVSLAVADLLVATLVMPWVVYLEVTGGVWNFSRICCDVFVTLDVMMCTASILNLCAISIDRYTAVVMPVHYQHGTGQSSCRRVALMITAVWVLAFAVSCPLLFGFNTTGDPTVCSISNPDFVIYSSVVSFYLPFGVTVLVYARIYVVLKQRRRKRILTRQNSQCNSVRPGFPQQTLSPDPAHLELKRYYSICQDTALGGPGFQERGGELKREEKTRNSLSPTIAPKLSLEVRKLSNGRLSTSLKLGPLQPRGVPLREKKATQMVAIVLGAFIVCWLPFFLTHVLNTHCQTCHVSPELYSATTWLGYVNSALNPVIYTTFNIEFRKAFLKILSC

Take `CCCCn1cc(CCCOc2ccc(CN3CCN(c4ccccc4OC)CC3)cc2OC)nn1`: the T1/2 at D(2) dopamine receptor [1] turned out to be 2 h. Besides, the figures for the Ki on D(1A) dopamine receptor, on D(2) dopamine receptor [3] and at D(4) dopamine receptor were 1500 nM, 35 nM and 7.2 nM, respectively. Further, on D(2) dopamine receptor [2], the inhibition result was “Active”. Further, in the test filed under Homo sapiens, the Ratio Ki was 80.

For `CCCCn1cc(CCCCOc2ccc(CN3CCN(c4ccccc4OC)CC3)cc2OC)nn1`, the Ki on D(1A) dopamine receptor worked out at 2500 nM; at D(2) dopamine receptor [4] it was 67 nM; at D(2) dopamine receptor [5] it was 52 nM; at D(3) dopamine receptor it was 590 nM; on D(4) dopamine receptor, 13 nM.

Regarding `COc1cc(CN2CCN(c3ccccc3OC)CC2)ccc1OCCCc1cn(CCCCCCCCCCn2cc(CCCOc3ccc(CN4CCN(c5ccccc5OC)CC4)cc3OC)nn2)nn1`, the Ki came to 250 nM at D(1A) dopamine receptor; 17 nM at D(2) dopamine receptor [4]; 23 nM on D(2) dopamine receptor [5]; 96 nM at D(3) dopamine receptor; 19 nM on D(4) dopamine receptor.

`CCOCCn1cc(COc2ccc(CN3CCN(c4ccccc4OC)CC3)cc2OC)nn1`: the Ki was found to be 3800 nM at D(1A) dopamine receptor; 100 nM on D(2) dopamine receptor [4]; 68 nM at D(2) dopamine receptor [5]; 440 nM on D(3) dopamine receptor; 8.4 nM at D(4) dopamine receptor.

With `COc1cc(CN2CCN(C)CC2)ccc1OCCCc1cn(CCCCCCCCn2cc(CCCOc3ccc(CN4CCN(c5ccccc5OC)CC4)cc3OC)nn2)nn1`, the figures for the inhibition constant (Ki) at D(1A) dopamine receptor and at D(4) dopamine receptor were 980 nM and 12 nM, respectively.

As to `COc1cc(CN2CCN(c3ccccc3OC)CC2)ccc1OCc1cn(CCOCCOCCn2cc(COc3ccc(CN4CCN(c5ccccc5OC)CC4)cc3OC)nn2)nn1`, the Ki at D(1A) dopamine receptor is 390 nM; on D(2) dopamine receptor [4] it was 3.4 nM; at D(2) dopamine receptor [5], 3.3 nM; on D(3) dopamine receptor, 36 nM; on D(4) dopamine receptor, 6.8 nM.

With `COc1cc(CN2CCN(c3ccccc3OC)CC2)ccc1OCCCCc1cn(CCCCCCCCCCn2cc(CCCCOc3ccc(CN4CCN(c5ccccc5OC)CC4)cc3OC)nn2)nn1`, the Ki is 300 nM at D(1A) dopamine receptor; 8.2 nM on D(2) dopamine receptor [4]; 17 nM on D(2) dopamine receptor [5]; 74 nM on D(3) dopamine receptor; 11 nM at D(4) dopamine receptor.

As for `COc1cc(CN2CCN(c3ccccc3OC)CC2)ccc1OCCCc1cn(CCOCCOCCn2cc(CCCOc3ccc(CN4CCN(c5ccccc5OC)CC4)cc3OC)nn2)nn1`, the Ki at D(1A) dopamine receptor turned out to be 220 nM; on D(2) dopamine receptor [4], 3.7 nM; at D(2) dopamine receptor [5] it was 2.8 nM; at D(3) dopamine receptor, 61 nM; on D(4) dopamine receptor, 12 nM.

Consider `CCOCCn1cc(CCCOc2ccc(CN3CCN(c4ccccc4OC)CC3)cc2OC)nn1`, for which the Ki stood at 870 nM at D(1A) dopamine receptor; 16 nM at D(2) dopamine receptor [4]; 18 nM at D(2) dopamine receptor [5]; 250 nM at D(3) dopamine receptor; 6.4 nM at D(4) dopamine receptor.

In the case of `COc1cc(CN2CCN(c3ccccc3OC)CC2)ccc1OCCCc1cn(CCOCCOCCOCCn2cc(CCCOc3ccc(CN4CCN(c5ccccc5OC)CC4)cc3OC)nn2)nn1`, the Ki is 270 nM on D(1A) dopamine receptor; 6.2 nM at D(2) dopamine receptor [4]; 4.8 nM on D(2) dopamine receptor [5]; 72 nM at D(3) dopamine receptor; 19 nM on D(4) dopamine receptor.

Consider `COc1cc(CN2CCN(c3ccccc3OC)CC2)ccc1OCCCc1cn(CCCCCCCCn2cc(CCCOc3ccc(CN4CCN(c5ccccc5OC)CC4)cc3OC)nn2)nn1`, for which the T1/2 on D(2) dopamine receptor [1] came to 2.17 h. Also, the Ki stood at 220 nM at D(1A) dopamine receptor, 12 nM on D(2) dopamine receptor [3] and 15 nM on D(4) dopamine receptor. In addition, the inhibition entry on D(2) dopamine receptor [2] is “Active”. The Ratio Ki in the test listed under Homo sapiens turned out to be 5.

Turning to `COc1cc(CN2CCN(c3ccccc3OC)CC2)ccc1OCc1cn(CCCCCCCCn2cc(COc3ccc(CN4CCN(c5ccccc5OC)CC4)cc3OC)nn2)nn1`, the Ki on D(1A) dopamine receptor worked out at 210 nM; at D(2) dopamine receptor [4], 25 nM; on D(2) dopamine receptor [5], 16 nM; at D(3) dopamine receptor, 31 nM; on D(4) dopamine receptor, 5.4 nM. In addition, the Ratio Ki in the test listed under Homo sapiens amounted to 5.

As to `CCCc1cn(CCCCCCCCn2cc(CCCOc3ccc(CN4CCN(c5ccccc5OC)CC4)cc3OC)nn2)nn1`, the Ki at D(1A) dopamine receptor is 400 nM; at D(2) dopamine receptor [4], 32 nM; on D(2) dopamine receptor [5], 36 nM; at D(3) dopamine receptor, 230 nM; at D(4) dopamine receptor, 14 nM.

In the case of `CCCCn1cc(COc2ccc(CN3CCN(c4ccccc4OC)CC3)cc2OC)nn1`, the Ki at D(1A) dopamine receptor came to 2300 nM; on D(2) dopamine receptor [4] it was 70 nM; on D(2) dopamine receptor [5] it was 63 nM; on D(3) dopamine receptor it was 320 nM; on D(4) dopamine receptor, 3.3 nM. Also, the Ratio Ki in the test listed under Homo sapiens amounted to 80.

As for `COc1cc(CN2CCN(c3ccccc3OC)CC2)ccc1OCCCc1cn(CCCCCCCCn2cc(CCCOc3ccc(CN4CCN(C5CCCCC5)CC4)cc3OC)nn2)nn1`, the inhibitory constant (Ki) at D(1A) dopamine receptor was 480 nM; on D(4) dopamine receptor, 19 nM.
